Measurements reported in ChEMBL document CHEMBL1255395, “Laninamivir prodrug CS-8958, a long-acting neuraminidase inhibitor, shows superior anti-influenza virus activity after a single administration” (Antimicrob Agents Chemother, 2010).
Active and inactive are the calls of the source.

Experiments:
[1] = Half life in mouse; format: ADME, organism-based; conditions: in vivo
Influenza A virus [2] = assay: Antimicrobial activity against Influenza A virus (A/Puerto Rico/8/34(H1N1)) infected in BALB/c mouse assessed as increase in mouse survival at 11 mg/kg, po for 1 day post infection; format: functional, organism-based; parameters: dose 11 mg/kg; conditions: A/Puerto Rico/8/1934(H1N1)
Influenza A virus [3] = assay: Antimicrobial activity against oseltamivir-sensitive influenza A virus (A/Yokohama/67/2006 (H1N1)) clone 1 infected in BALB/c mouse assessed as reduction in viral titer in lung at 1.0 mg/kg, po administered qd post 13 hrs infection measured after 37 hrs post infection; format: functional, organism-based; parameters: dose 1 mg/kg
Influenza A virus [4] = assay: Antimicrobial activity against oseltamivir-sensitive influenza A virus (A/Yokohama/67/2006 (H1N1)) clone 1 infected in BALB/c mouse assessed as reduction in viral titer in lung at 1.0 mg/kg, po administered QD post 13 hrs infection measured after 85 hrs post infection; format: functional, organism-based; parameters: dose 1 mg/kg
Influenza A virus [5] = assay: Antimicrobial activity against Influenza A virus (A/Puerto Rico/8/34(H1N1)) infected in BALB/c mouse assessed as increase in mouse survival at 11 mg/kg, po for 4 days post infection; format: functional, organism-based; parameters: dose 11 mg/kg; conditions: A/Puerto Rico/8/1934(H1N1)
Influenza A virus [6] = assay: Antimicrobial activity against Influenza A virus (A/Puerto Rico/8/34(H1N1)) infected in BALB/c mouse assessed as increase in mouse survival at 1.1 mg/kg, po for 12 hrs post infection; format: functional, organism-based; parameters: dose 1.1 mg/kg; conditions: A/Puerto Rico/8/1934(H1N1)
Rattus norvegicus = species on record: Rattus norvegicus; assay: Half life in rat assessed as oseltamivir carboxylate; format: ADME, organism-based; conditions: in vivo
Influenza A virus [7] = assay: Antimicrobial activity against oseltamivir-sensitive influenza A virus (A/Yokohama/67/2006 (H1N1)) clone 1 infected in BALB/c mouse assessed as reduction in viral titer in lung at 10 mg/kg, po administered QD post 13 hrs infection measured after 85 hrs post infection; format: functional, organism-based; parameters: dose 10 mg/kg
Influenza A virus [8] = assay: Antimicrobial activity against oseltamivir-sensitive influenza A virus (A/Yokohama/67/2006 (H1N1)) clone 1 infected in BALB/c mouse assessed as reduction in viral titer in lung at 10 mg/kg, po administered QD post 13 hrs infection measured after 61 hrs post infection; format: functional, organism-based; parameters: dose 10 mg/kg
Influenza A virus [9] = assay: Antimicrobial activity against Influenza A virus (A/Puerto Rico/8/34(H1N1)) infected in BALB/c mouse assessed as increase in mouse survival at 1.1 mg/kg, po for 4 days post infection; format: functional, organism-based; parameters: dose 1.1 mg/kg; conditions: A/Puerto Rico/8/1934(H1N1)
Influenza A virus [10] = assay: Antimicrobial activity against Influenza A virus (A/Puerto Rico/8/34(H1N1)) infected in BALB/c mouse assessed as increase in mouse survival at 110 mg/kg, po for 1 days before infection; format: functional, organism-based; parameters: dose 110 mg/kg; conditions: A/Puerto Rico/8/1934(H1N1)
Summary of the method: (§1)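 Mice received one oral dose (200 μl in saline) at 1 day or 12 h before intranasal infection with A/PR/8/34 at 100 PFU. Saline controls were dosed intranasally 7 days before infection. n = 8 per group. Survival was monitored to 20 dpi and compared with saline by log-rank test.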

Influenza A virus [11] = assay: Antimicrobial activity against Influenza A virus (A/Puerto Rico/8/34(H1N1)) infected in BALB/c mouse assessed as reduction in viral titer in lung at 10 mg/kg, po bid repeated regimen after 11 hrs post infection; format: functional, organism-based; parameters: dose 10 mg/kg; conditions: A/Puerto Rico/8/1934(H1N1), TDE = time-dependent effect
Summary of the method: (§2)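 BALB/c mice infected intranasally with A/PR/8/34 at 30 PFU. Oral drug was given twice daily from 11 hpi with intranasal saline at 11 hpi, or a single intranasal dose at 11 hpi with oral saline on the same schedule. Lungs (n = 3) were harvested at 35, 59 and 83 hpi. Titers were measured by MDCK plaque assay, log10 PFU/lungs.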

Influenza A virus [12] = assay: Antimicrobial activity against Influenza A virus (A/Puerto Rico/8/34(H1N1)) infected in BALB/c mouse assessed as reduction in viral titer in lung at 1 mg/kg, po bid repeated regimen after 11 hrs post infection; format: functional, organism-based; parameters: dose 1 mg/kg; conditions: A/Puerto Rico/8/1934(H1N1), TDE = time-dependent effect; summary of the method: as §2
Influenza A virus [13] = assay: Antimicrobial activity against Influenza A virus (A/Puerto Rico/8/34(H1N1)) infected in BALB/c mouse assessed as increase in mouse survival at 11 mg/kg, po for 7 days post infection; format: functional, organism-based; parameters: dose 11 mg/kg; conditions: A/Puerto Rico/8/1934(H1N1)
Influenza B virus [14] = assay: Antimicrobial activity against Influenza B virus (B/Malaysia/2506/2004) infected po dosed Mustela putorius furo assessed as nasal viral titer treated bid after 4 hrs post infection measured after 3 days; format: functional, organism-based
Summary of the method: (§3)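 Ferrets (600–800 g), seronegative by hemagglutination inhibition, anaesthetized with ketamine/xylazine and infected with B/Malaysia/2506/2004, 1,000 PFU/100 μl. From 4 hpi they received either a single intranasal dose (saline, 0.05 or 0.5 μmol/kg) or 25 mg/kg oral twice daily. Nasal wash titers measured by MDCK plaque assay on days 1, 2 and 3, log10 PFU/ml (n = 5). Undetectable samples entered at the lower limit of detection.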

Influenza A virus [15] = assay: Antimicrobial activity against Influenza A virus (A/Puerto Rico/8/34(H1N1)) infected in BALB/c mouse assessed as increase in mouse survival at 1.1 mg/kg, po for 7 days post infection; format: functional, organism-based; parameters: dose 1.1 mg/kg; conditions: A/Puerto Rico/8/1934(H1N1)
Influenza B virus [16] = assay: Antimicrobial activity against Influenza B virus (B/Malaysia/2506/2004) infected po dosed Mustela putorius furo assessed as nasal viral titer treated bid after 4 hrs post infection measured after 1 day; format: functional, organism-based; summary of the method: as §3
Influenza A virus [17] = assay: Antimicrobial activity against Influenza A virus (A/Puerto Rico/8/34(H1N1)) infected in BALB/c mouse assessed as increase in mouse survival at 1.1 mg/kg, po for 1 day post infection; format: functional, organism-based; parameters: dose 1.1 mg/kg; conditions: A/Puerto Rico/8/1934(H1N1)
Influenza A virus [18] = assay: Antimicrobial activity against Influenza A virus (A/Puerto Rico/8/34(H1N1)) infected in BALB/c mouse assessed as increase in mouse survival at 1.1 mg/kg, po bid administered 11 hrs post infection for 5 days […] infection measured on day 20; format: functional, A/Puerto Rico/8/1934(H1N1)
Summary of the method: (§4)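 Female BALB/c mice (5–6 weeks) infected intranasally with A/PR/8/34 at 100 PFU, n = 10 per group. Each mouse got one intranasal dose at 11 hpi plus oral doses twice daily from 11 hpi to 120 hpi. Drug went by one route and saline by the other, all in saline vehicle. Survival was followed daily to day 20 and analysed by Kaplan-Meier with a log-rank test against the saline group.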

Influenza A virus [19] = assay: Antimicrobial activity against Influenza A virus (A/Puerto Rico/8/34(H1N1)) infected in BALB/c mouse assessed as increase in mouse survival at 110 mg/kg, po for 12 hrs before infection; format: functional, organism-based; parameters: dose 110 mg/kg; conditions: A/Puerto Rico/8/1934(H1N1); summary of the method: as §1
Influenza A virus [20] = assay: Antimicrobial activity against Influenza A virus (A/Puerto Rico/8/34(H1N1)) infected in BALB/c mouse assessed as increase in mouse survival at 1.1 mg/kg, po bid administered 11 hrs post infection for 5 days […] infection; format: functional, organism-based; parameters: dose 1.1 mg/kg; conditions: A/Puerto Rico/8/1934(H1N1); summary of the method: as §4
Influenza A virus [21] = assay: Antimicrobial activity against oseltamivir-sensitive influenza A virus (A/Yokohama/67/2006 (H1N1)) clone 1 infected in BALB/c mouse assessed as reduction in viral titer in lung at 10 mg/kg, po administered QD post 13 hrs infection measured after 37 hrs post infection; format: functional, organism-based; parameters: dose 10 mg/kg
Influenza B virus [22] = assay: Antimicrobial activity against Influenza B virus (B/Malaysia/2506/2004) infected po dosed Mustela putorius furo assessed as nasal viral titer treated bid after 4 hrs post infection measured after 2 days; format: functional, organism-based; summary of the method: as §3
Influenza A virus [23] = assay: Antimicrobial activity against oseltamivir-sensitive influenza A virus (A/Yokohama/67/2006 (H1N1)) clone 1 infected in BALB/c mouse assessed as reduction in viral titer in lung at 1.0 mg/kg, po administered QD post 13 hrs infection measured after 61 hrs post infection; format: functional, organism-based; parameters: dose 1 mg/kg
Influenza A virus [24] = assay: Antimicrobial activity against Influenza A virus (A/Puerto Rico/8/34(H1N1)) infected in BALB/c mouse assessed as increase in mouse survival at 11 mg/kg, po for 12 hrs post infection; format: functional, organism-based; parameters: dose 11 mg/kg; conditions: A/Puerto Rico/8/1934(H1N1)

CO[C@@H]([C@@H]1OC(C(=O)O)=C[C@H](NC(=N)N)[C@H]1NC(C)=O)[C@H](O)CO [LANINAMIVIR]
41.4 h: half-life [1]

CCOC(=O)C1=C[C@@H](OC(CC)CC)[C@H](NC(C)=O)[C@@H](N)C1.O=P(O)(O)O [OSELTAMIVIR PHOSPHATE]
50%: Activity (Influenza A virus [18])
inactive: Activity (Influenza A virus [2]) | Activity (Influenza A virus [5]) | Activity (Influenza A virus [6]) | Activity (Influenza A virus [9]) | Activity (Influenza A virus [13]) | Activity (Influenza A virus [15]) | Activity (Influenza A virus [17]) | Activity (Influenza A virus [24])
7 h: t1/2 (Rattus norvegicus)
active: Activity (Influenza A virus [3]) | Activity (Influenza A virus [4]) | Activity (Influenza A virus [7]) | Activity (Influenza A virus [8]) | Activity (Influenza A virus [10]) | Activity (Influenza A virus [11]) tde | Activity (Influenza A virus [12]) tde | Activity (Influenza B virus [14]) Dose-dependent effect | Activity (Influenza B virus [16]) Dose-dependent effect | Activity (Influenza A virus [19]) | Activity (Influenza A virus [20]) | Activity (Influenza A virus [21]) | Activity (Influenza B virus [22]) Dose-dependent effect | Activity (Influenza A virus [23])
